Assay [1] deals with T47D. The assay is described as follows: Antiproliferative activity against human T47D cells at 10 uM after 48 hrs by SRB assay. The assay is classed as functional, cell-based. The gist of the method: (§1)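 Cells exposed 48 h to compounds at 1, 3, 10 and 30 μM (pure compounds from 4 mM 2-propanol stocks, final solvent <0.75%). Viability read by sulforhodamine B staining. Value is % inhibition versus untreated control, [1-(OD treated/OD control)]×100. Cycloheximide 10 μM and rotenone 1 and 10 nM served as controls.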

The test system of assay [2] is MDA-MB-231. The assay is described as follows: Antiproliferative activity against human MDA-MB-231 cells at 10 uM after 48 hrs by SRB assay. The assay is classed as functional, cell-based. The method, boiled down: as §1
For orientation: The SRB assay estimates cell density from bound dye.

Assay [3] concerns T47D. Nature of the assay: Inhibition of mitochondrial ETC complex 1 in human T47D cells assessed as inhibition of oxygen consumption at 30 uM after 5 to 10 mins by Clarke-type electrode analysis. It counts as cell-based. The gist of the method:
(§2)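 For acute exposure, intact T47D cells received compound at 3, 10 or 30 μM for 5–10 min. Oxygen consumption was then measured with a Clarke-type electrode, with rotenone at 1–100 nM as control. Results are % inhibition of the untreated rate, averaged over two independent experiments with deviation from the average.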

Assay [4] has as its system T47D. The assay is described as follows: Inhibition of mitochondrial ETC complex 1 in human T47D cells assessed as inhibition of oxygen consumption at 10 uM after 2 hrs by Clarke-type electrode analysis. The assay is classed as cell-based. The method, boiled down:
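T47D cells were pretreated with 10 μM compound, or 0.01 μM rotenone, for 2 h. Cells were then detached and washed, and the oxygen consumption rate was measured with a Clarke-type electrode. Results are % inhibition relative to untreated controls.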

Assay [5] addresses T1, Mitochondrial complex I (NADH dehydrogenase) (Homo sapiens) (UniProt P03923+O95299+O00217+P03901+P56556+P03886+O95139+O00483+Q86Y39+P17568+P03891+O75306+P03915+P51970+O43674+P03905+P03897+O14561+O15239+O43181+O43676+O43677+O43678+O43920+O75251+O75380+O75438+O75489+O95167+O95168+O95169+O95178+O95182+O95298+O96000+P19404+P28331+P49821+P56181+Q16718+Q16795+Q8N183+Q9BU61+Q9NRX3+Q9NX14+Q9P032+Q9P0J0+Q9UI09+Q9Y375+Q9Y6M9). Nature of the assay: Inhibition of mitochondrial ETC complex 1 in human T47D cells assessed as inhibition of 1,10-phenanthroline-induced HIF1 activation at 30 uM incubated for 30 mins prior to 1,10-phenanthroline-challenge measured after 16 hrs by luciferase reporter assay. It counts as cell-based. The gist of the method: (§3)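 pHRE-luc reporter transfected T47D cells were exposed for 16 h to hypoxia (1% O2) or to chemical hypoxia (10 μM 1,10-phenanthroline) in the presence of compound. The highest concentration tested was 30 μM. Luciferase signal was expressed as % inhibition of the induced control. IC50 and 95% CI came from one representative concentration-response experiment run in triplicate. Cycloheximide at 10 μM served as control.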
For orientation: In a reporter assay the amount or activity of a reporter protein is the signal.

Assay [6] concerns the target Mitochondrial complex I (NADH dehydrogenase). Nature of the assay: Inhibition of mitochondrial ETC complex 1 in human T47D cells assessed as inhibition of 1,10-phenanthroline-induced HIF1 activation incubated for 30 mins prior to 1,10-phenanthroline-challenge measured after 16 hrs by luciferase reporter assay. It counts as cell-based. The method, boiled down: as §3

Assay [7] shares this target. Nature of the assay: Inhibition of mitochondrial ETC complex 1 in human T47D cells assessed as inhibition of 1% O2-induced HIF1 activation incubated for 30 mins prior to 1% O2-challenge measured after 16 hrs by luciferase reporter assay. It counts as cell-based. The method, boiled down: as §3
The test system of assay [8] is T47D. The assay is described as follows: Inhibition of mitochondrial ETC complex 1 in human T47D cells assessed as inhibition of oxygen consumption at 10 uM after 10 mins by Clarke-type electrode analysis. The assay is classed as cell-based. The gist of the method: as §2
Assay [9] deals with T47D. The assay is described as follows: Antiproliferative activity against human T47D cells at 1 to 10 uM after 48 hrs by SRB assay. The assay is classed as functional, cell-based. The gist of the method: (§4)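 T47D or MDA-MB-231 breast tumor cells were exposed to 1, 3, 10 and 30 μM for 48 h or 144 h (6 d). For the 6 d exposure, medium was replaced after 3 days with fresh medium containing compound. Stocks were 4 mM in 2-propanol, with final solvent below 0.75%. Viability was measured by sulforhodamine B and expressed as % inhibition of the untreated control: [1−(OD treated/OD control)]×100.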

Assay [10] deals with MDA-MB-231. Nature of the assay: Antiproliferative activity against human MDA-MB-231 cells at 1 to 10 uM after 48 hrs by SRB assay. The assay is classed as functional, cell-based. The gist of the method: as §4
Assay [11] deals with T1, Mitochondrial complex I (NADH dehydrogenase) (Homo sapiens). The assay is described as follows: Inhibition of mitochondrial ETC complex 1 in human T47D cells assessed as inhibition of 1% O2-induced HIF1 activation at 30 uM incubated for 30 mins prior to 1% O2-challenge measured after 16 hrs by luciferase reporter assay. The assay is classed as cell-based. The method, boiled down:
as §3

Assay [12] concerns T47D. The assay is described as follows: Inhibition of mitochondrial ETC complex 4 in human digitonin-permeabalized T47D cells assessed as inhibition of ascorbate/TMPD-initiated respiration at 10 uM after 2 hrs by Clarke-type electrode analysis in presence of antimycin A. It counts as cell-based. The gist of the method: (§5)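 T47D cells were pretreated for 2 h with 10 μM compound (rotenone control 0.01 μM), then detached, washed and permeabilized with digitonin. Substrates and inhibitors were added in sequence while O2 uptake was followed by Clarke electrode. Respiration was started with malate/pyruvate (complex I) or succinate (complex II). Antimycin A then blocked complex III, and TMPD/ascorbate re-initiated respiration via complex IV. Rates were normalized to the untreated control.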

Assay [13] relates to T47D. The assay is described as follows: Inhibition of mitochondrial ETC complex 2 in human digitonin-permeabalized T47D cells assessed as inhibition of succinate-initiated respiration at 10 uM after 2 hrs by Clarke-type electrode analysis. It counts as cell-based. The method, boiled down: as §5
The subject of assay [14] is T47D. Nature of the assay: Antiproliferative activity against human T47D cells at 1 to 30 uM after 144 hrs by SRB assay. The assay is classed as functional, cell-based. The method, boiled down:
as §4

In assay [15] the test system is MDA-MB-231. The assay is described as follows: Antiproliferative activity against human MDA-MB-231 cells at 1 to 30 uM after 144 hrs by SRB assay. It counts as functional, cell-based. The gist of the method: as §4
In assay [16] the test system is T47D. Nature of the assay: Inhibition of mitochondrial ETC complex 1 in human digitonin-permeabalized T47D cells assessed as inhibition of malate/pyruvate-initiated respiration at 10 uM after 2 hrs by Clarke-type electrode analysis. It counts as cell-based. The method, boiled down:
as §5

Assay [17] relates to T47D. Nature of the assay: Inhibition of mitochondrial ETC complex 1 in human T47D cells assessed as inhibition of oxygen consumption after 5 to 10 mins by Clarke-type electrode analysis. It counts as cell-based. The gist of the method: as §2
Assay [18] relates to T47D. The assay is described as follows: Antiproliferative activity against human T47D cells at 30 uM after 48 hrs by SRB assay. The assay is classed as functional, cell-based. The method, boiled down:
as §4

In assay [19] the test system is MDA-MB-231. Nature of the assay: Antiproliferative activity against human MDA-MB-231 cells at 30 uM after 48 hrs by SRB assay. The assay is classed as functional, cell-based. The method, boiled down:
as §4

In assay [20] the test system is T47D. The assay is described as follows: Inhibition of mitochondrial ETC complex 4 in human digitonin-permeabalized T47D cells assessed as inhibition of ascorbate/TMPD-initiated respiration at 0.01 uM after 2 hrs by Clarke-type electrode analysis in presence of antimycin A. The assay is classed as cell-based. The gist of the method:
(§6)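 After 2 h pretreatment (rotenone 0.01 μM; test agents 10 μM), cells were detached and permeabilised with digitonin. Additions made in sequence: malate/pyruvate (complex I) or succinate (complex II), antimycin A to block complex III, then TMPD/ascorbate (complex IV) to restart respiration. Clark-electrode O2 consumption slopes were normalised to untreated control.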

The test system of assay [21] is T47D. The assay is described as follows: Inhibition of mitochondrial ETC complex 1 in human T47D cells assessed as inhibition of oxygen consumption at 0.01 uM after 2 hrs by Clarke-type electrode analysis. The assay is classed as cell-based. The method, boiled down:
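T47D cells treated 2 h in culture dishes with compound (10 μM; rotenone 0.01 μM), then detached and washed. O2 consumption measured with a Clark-type electrode. Value is % inhibition versus untreated control.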

Assay [22] relates to T47D. Nature of the assay: Inhibition of mitochondrial ETC complex 1 in human digitonin-permeabalized T47D cells assessed as inhibition of malate/pyruvate-initiated respiration at 0.01 uM after 2 hrs by Clarke-type electrode analysis. The assay is classed as cell-based. The gist of the method:
as §6

Assay [23] deals with T47D. Nature of the assay: Inhibition of mitochondrial ETC complex 2 in human digitonin-permeabalized T47D cells assessed as inhibition of succinate-initiated respiration at 0.01 uM after 2 hrs by Clarke-type electrode analysis. The assay is classed as cell-based. The method, boiled down: as §6
Assay [24] relates to T47D. The assay is described as follows: Inhibition of mitochondrial ETC complex 1 in human T47D cells assessed as inhibition of oxygen consumption at 0.01 uM after 10 mins by Clarke-type electrode analysis. The assay is classed as cell-based. The method, boiled down: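 Intact T47D cells; O2 consumption read on a Clark-type electrode after acute (5–10 min) compound exposure. Value is % inhibition of O2 consumption rate versus untreated control. Rotenone reference tested at 1, 10 and 100 nM. Mean of two independent experiments.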

SMILES strings stand for the structures. Active and inactive are the calls of the source. The rule behind the calls is not given here. Where only a bound is given, the exact number is not on record here.

As for `C[C@@H]1C[C@@H]([C@H](O)CC2CC(=O)NC(=O)C2)C(=O)[C@@H](C)C1`, the result in the assay with T47D [1] and in the assay on MDA-MB-231 [2] was Active.

By inhibition is commonly meant the drop in the measured response relative to a control, in per cent. The term IC50 denotes the concentration needed to halve the response being measured. With `CCCCCC/C=C\CCCCCCCCCC(=O)O[C@H](CC/C(C)=C/COc1ccc2ccc(=O)oc2c1)C(C)(C)O` [R-(+)-MARMIN-6'-CIS-VACCENOATE], the inhibition with T47D [3] was 20%; in the assay with T47D [4] it was -6%; in assay [5], 20%; with T47D [8] it was 5%; in assay [11] it was 20%. Also, the IC50 in [6] and in assay [7] was more than 30 µM throughout. Also, the outcome in the assay on T47D [9] and in the assay with MDA-MB-231 [10] was Active.

Consider `CCCCC/C=C\C/C=C\CCCCCCCC(=O)O[C@H](CC/C(C)=C/COc1ccc2ccc(=O)oc2c1)C(C)(C)O` [R-(+)-MARMIN-6'-LINOLEATE], for which the inhibition is 25% with T47D [3]; 62% in the assay on T47D [4]; 41% in the assay on T47D [13]; 6% in the assay with T47D [8]; 68% in the assay with T47D [16]. For the same molecule, the inhibition result in the assay with T47D [12] is “inactive”. Further, the IC50 in [6] is 2.35 µM; in [7] it was 0.92 µM. Further, the result in the assay on T47D [14], in the assay on MDA-MB-231 [15], in the assay on T47D [9] and in the assay with MDA-MB-231 [10] was Active.

With `C=C(C)[C@H](O)CC/C(C)=C/COc1ccc2ccc(=O)oc2c1`, the inhibition in the assay with T47D [3] is 30%; in the assay with T47D [4] it was 31%; in the assay with T47D [13], 16%; in the assay with T47D [8], 27%; in the assay with T47D [17] it was “Dose-dependent effect”; with T47D [16] it was 16%. The inhibition entry in the assay with T47D [12] is “inactive”. Moreover, the IC50 amounted to 21.8 µM in [6] and 10.4 µM in [7]. Besides, the result with T47D [9] and in the assay with MDA-MB-231 [10] was Active.

On to `CCCCCCCC(=O)O[C@H](CC/C(C)=C/COc1ccc2ccc(=O)oc2c1)C(C)(C)O` [R-(+)-MARMIN-6'-OCTANOATE], for which the inhibition was 30% in the assay on T47D [3], 39% in the assay with T47D [4], 28% with T47D [8] and “Dose-dependent effect” in the assay on T47D [17]. In the assay with T47D [12], the inhibition entry is “inactive”. Also, the figures for the IC50 in assay [6] and in assay [7] were 3.71 µM and 3.08 µM, respectively. Further, the outcome with T47D [14], in the assay on MDA-MB-231 [15], in the assay with T47D [9], in the assay with MDA-MB-231 [10], in the assay with T47D [18] and in the assay on MDA-MB-231 [19] was Active.

With `C=C(C)[C@H]1Cc2c(ccc3c2O[C@@H]2COc4cc(OC)c(OC)cc4[C@@H]2C3=O)O1`, the inhibition entry with T47D [20] was “inactive”. Also, the inhibition with T47D [21] was determined as 68%; in the assay with T47D [22], 75%; with T47D [23] it was 18%; in the assay with T47D [24], 21%.

(Values after ChEMBL document CHEMBL2346643, “Semisynthetic studies identify mitochondria poisons from botanical dietary supplements--geranyloxycoumarins from Aegle marmelos” (Bioorg Med Chem, 2013).)
